KCNK9 inh: blocks the human KCNK9 two-pore domain potassium channel; Q9NPC2; HEK293 KCNK9, FluxOR thallium flux fluorescence; stronger effect = lower value; B-score at 10 µM; actives 1.2% (n = 310,000); AID 488922;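 active means ratio B-score over 3 SD below the library mean, with starting fluorescence within 5 SD of its mean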;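 further: negative B-score means less thallium flux so channel inhibition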
KCNQ1 act: potentiates or activates the human KCNQ1 potassium channel. P51787. CHO-K1 KCNQ1, thallium flux FluxOR fluorescence; stronger effect = higher value. B-score at 10 µM. actives 0.35% (n = 310,000);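 active means fluorescence ratio B-score, a plate-corrected score, at least three library SD, with initial intensity B-score within 5 SD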
Target sequence (P51787 whole entry, looked up): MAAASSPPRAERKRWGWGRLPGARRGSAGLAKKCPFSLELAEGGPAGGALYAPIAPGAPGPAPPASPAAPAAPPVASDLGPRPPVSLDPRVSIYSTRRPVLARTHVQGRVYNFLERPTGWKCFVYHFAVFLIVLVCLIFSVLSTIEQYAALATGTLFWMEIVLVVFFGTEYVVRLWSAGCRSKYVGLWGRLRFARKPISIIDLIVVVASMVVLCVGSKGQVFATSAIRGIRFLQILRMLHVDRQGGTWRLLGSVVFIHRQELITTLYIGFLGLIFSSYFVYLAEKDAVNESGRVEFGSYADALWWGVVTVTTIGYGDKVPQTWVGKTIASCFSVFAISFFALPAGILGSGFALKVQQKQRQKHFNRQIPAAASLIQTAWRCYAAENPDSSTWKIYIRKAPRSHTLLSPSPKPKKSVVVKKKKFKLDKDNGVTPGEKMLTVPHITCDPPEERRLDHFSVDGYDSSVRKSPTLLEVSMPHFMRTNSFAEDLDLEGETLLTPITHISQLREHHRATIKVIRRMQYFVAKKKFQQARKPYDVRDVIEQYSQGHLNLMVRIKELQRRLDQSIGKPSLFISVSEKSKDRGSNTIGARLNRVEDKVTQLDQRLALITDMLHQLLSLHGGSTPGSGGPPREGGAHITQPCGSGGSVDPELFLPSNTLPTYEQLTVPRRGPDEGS
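Schedule – 37 °C overnight plating, 90-min dark dye load, 20-min compound pretreatment · System – stable KCNQ1 CHO-K1 line · Probe or stimulus – thallium- and potassium-containing depolarizing buffer · Measured by – kinetic FluxOR fluorescence, 10 s baseline plus 110 s post-stimulus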
hERG rescue: shields human hERG channel from block by proarrhythmic agents | Q12809 | CHO-hERG, FluxOR thallium flux, dofetilide IC70 present | activation (rescue from dofetilide block), less the hit threshold, % at 10 µM | actives 0.51% (n = 310,000) | AID 1511;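 active means activation above the mean of controls blocked by dofetilide plus 5 SD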;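 further: thallium influx through hERG after potassium depolarization seen as dye fluorescence rise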
Kir21 inh: blocks the mouse Kir2.1 inward-rectifier potassium channel; P35561; HEK293-Kir2.1, FluxOR thallium flux fluorescence; stronger effect = lower value; B-score at 10 µM; actives 0.85% (n = 310,000);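 active means fluorescence ratio B-score at or below minus 3 SD of library scores, with starting-brightness B-score within 2 SD, cut at about -4.2 in these data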;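 further: channel flux triggered by added potassium and thallium sulfate stimulus; B-score of peak minus minimum fluorescence over baseline after thallium stimulus; more negative B-score means stronger Kir2.1 block with less thallium influx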
KCNQ1 inh: human KCNQ1 channel inhibition; P51787; actives 1.3% (n = 310,000); AID 2642; CHO-K1 KCNQ1, FluxOR thallium flux fluorescence; stronger effect = higher value; B-score at 10 µM;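 active means compounds whose thallium flux B-score, printed positive for inhibition, exceeds three library SD while starting fluorescence stays within three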;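 further: channel opened by potassium depolarization with thallium stimulus after 20 min compound exposure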
KCNK3 block: human KCNK3 channel inhibition, primary screen. CHO-KCNK3 thallium flux, FluxOR fluorescence; stronger effect = lower value. B-score at 10 µM. actives 0.84% (n = 340,000). O14649;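 active means B-score under library mean minus 4 SD, starting fluorescence ratio at most library mean plus 5 SD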;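 further: more negative B-score means stronger inhibition of thallium flux through KCNK3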
KCNK9 block conf: human KCNK9 inhibitor confirmation; shares compounds with KCNK9 inh; HEK293 KCNK9 cells, FluxOR thallium flux fluorescence; inhibition, % at 10 µM; actives 43% (n = 4,900);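 active means thallium signal inhibited by more than 5 SD of the compound-free buffer control wells, on both duplicate plates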
Kir2-1 spec: selectivity of KCNK9 modulators against mouse Kir2.1. AID 492993. inhibition, % at 10 µM. shares compounds with KCNK9 inh. actives 4% (n = 4,900). Kir2.1 cells, FluxOR thallium flux fluorescence;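 active means thallium signal drop more than 5 SD beyond the mean of the no-compound control wells, seen in both duplicate plates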;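 further: signal is fluorescence rise after thallium addition divided by baseline fluorescence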
HEK293 Tl ctr: non-induced cell nonspecific activity of KCNK9 modulators; shares compounds with KCNK9 inh; non-induced KCNK9-HEK293, FluxOR thallium flux; inhibition, % at 10 µM; actives 40% (n = 4,900); AID 492997;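 active means thallium signal drop beyond 5 SD of the untreated control mean, on both duplicate plates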
Of the large screens only hits and unclear results are named; the others gave an inactive call (follow-up assays come after a bar, where shown). An excerpt weighted towards active compounds, which were near 3.8% of everything screened.

O=C(COC(=O)CCC(=O)c1cccs1)Nc1cccc(F)c1	none (no result: KCNK9 inh, KCNQ1 act, hERG rescue, Kir21 inh, KCNQ1 inh)
O=C(Nc1nnc(-c2ccc3c(c2)CCCC3)o1)c1ccc(Cl)cc1Cl	KCNQ1 act 52, hERG rescue 18.9 | KCNK9 block conf inactive | Kir2-1 spec inactive | HEK293 Tl ctr inactive
N#C/C(C(=O)Nc1ccc(Cl)cc1)=C(/S)Nc1ccccc1	none | KCNK9 block conf inactive | Kir2-1 spec inactive | HEK293 Tl ctr inactive
Cc1cccc(N2CCN(C(=O)c3ccc4nc(-c5ccco5)c(-c5ccco5)nc4c3)CC2C)c1 (centres undefined)	KCNK9 inh -8.8 | KCNK9 block conf 45% | Kir2-1 spec inactive | HEK293 Tl ctr inactive
CCCN(C(=O)CSCC(=O)Nc1ccc(OC)cc1)c1c(N)n(Cc2ccccc2)c(=O)[nH]c1=O	none
c1ccc(Cc2nnc(Sc3ccccc3)c3ccccc23)cc1	KCNK9 inh -8.5 | KCNK9 block conf 46% | Kir2-1 spec inactive | HEK293 Tl ctr 37%
CCOC(=O)C1=C(N)Oc2ccc3ccccc3c2C1c1cccnc1 (centres undefined)	none
O=C(Nc1ccncc1)c1c(F)c(F)c(F)c(F)c1F	KCNK9 inh -10.9 | KCNK9 block conf 35.5% | Kir2-1 spec inactive | HEK293 Tl ctr 28.0%
CCn1cnc2c1c(=O)n(CC(=O)OC)c(=O)n2Cc1ccccc1	none
O=C(c1ccccc1)c1ccccc1NC(=O)C1CCCN1Cc1ccccc1 (centres undefined)	KCNK9 inh -9.47 | KCNK9 block conf 58.5% | Kir2-1 spec inactive | HEK293 Tl ctr 38.5%
CN(C)C(=O)c1ccc(COc2ccccc2Br)o1	none
CC/C(=N\N=C1\SC(C)C(=O)N1Cc1ccco1)c1ccccc1 (centres undefined)	none | KCNK9 block conf inactive | Kir2-1 spec inactive | HEK293 Tl ctr 26.0%
O=C(COC(=O)/C=C/c1cccc(C(F)(F)F)c1)NCCN1C(=O)CSC1=O	none (no result: KCNK9 inh, KCNQ1 act, hERG rescue, Kir21 inh, KCNQ1 inh)
Cc1cc(O)ccc1C1(c2ccc(O)cc2C)OC(=O)c2ccccc21	KCNK9 inh -12.9 | KCNK9 block conf 44.5% | Kir2-1 spec inactive | HEK293 Tl ctr inactive
O=C1OC(c2ccccc2)c2ccc3ccccc3c21 (centres undefined)	none
COc1cccc(-c2nc(CS(=O)(=O)CC(=O)Nc3cc(F)ccc3F)c(C)o2)c1	none
Cc1cccc(C(=O)Nc2sc(-c3ccccc3)cc2C(=O)O)c1	none | KCNK9 block conf inactive | Kir2-1 spec inactive | HEK293 Tl ctr inactive
Cc1nc2ccc(NC(=O)c3ccc([N+](=O)[O-])cc3)cc2s1	none | KCNK9 block conf inactive | Kir2-1 spec inactive | HEK293 Tl ctr inactive
Cc1nonc1CN(C)C(=O)c1ccc(OC2CCN(C(=O)c3cccnc3)CC2)cc1	none
O=C1C(=O)c2c(C(=O)c3ccccc3)coc2-c2ccccc21	KCNK9 inh -14.6, KCNQ1 inh 7 | KCNK9 block conf 60.0% | Kir2-1 spec inactive | HEK293 Tl ctr 38.0%
O=C(O)CCCCCN1C(=O)/C(=C/c2cn(-c3ccccc3)nc2-c2cccs2)SC1=S	none (no result: KCNK9 inh, KCNQ1 act, hERG rescue, Kir21 inh, KCNQ1 inh)
Fc1ccccc1Cc1noc(CN2CCN(C/C=C/c3ccccc3)CC2)n1	none | KCNK9 block conf inactive | Kir2-1 spec inactive | HEK293 Tl ctr inactive
C=C(C)C1CCC(C)=C1COC(=O)Nc1ccccc1 (centres undefined)	none | KCNK9 block conf inactive | Kir2-1 spec inactive | HEK293 Tl ctr inactive
COCCN1C(=O)/C(=C/c2ccc(OCc3ccc(C(=O)O)cc3)c(OC)c2)SC1=Nc1ccccc1	none | KCNK9 block conf inactive | Kir2-1 spec inactive | HEK293 Tl ctr inactive
c1ccc(-c2csc3ncnc(N4CCc5ccccc5C4)c23)cc1	KCNK9 inh -11, Kir21 inh -8.5 | KCNK9 block conf 55% | Kir2-1 spec inactive | HEK293 Tl ctr 38%
Clc1cccc(-c2nc(NCCN3CCOCC3)c3ccccc3n2)c1	none
Cc1ccc2c(c1)N(C(=O)CCC(=O)Nc1ccccc1Cl)CC(C)O2 (centres undefined)	none | KCNK9 block conf inactive | Kir2-1 spec inactive | HEK293 Tl ctr inactive
CCn1c(CNC(=O)c2ccccc2F)cc2cc(C)ccc21	none
COc1cc(/C=C2\C(=N)N3N=CSC3=NC2=O)ccc1OS(=O)(=O)c1ccccc1[N+](=O)[O-]	none | KCNK9 block conf inactive | Kir2-1 spec inactive | HEK293 Tl ctr inactive
CCN(CC)C(=O)CCCc1c[nH]c2ccccc12	none
COc1ccc(Br)cc1CNC(=O)C1CCCN(S(=O)(=O)N2CC(C)CC(C)C2)C1 (centres undefined)	KCNK9 inh -8.5 | KCNK9 block conf inactive | Kir2-1 spec inactive | HEK293 Tl ctr inactive
Cc1cc(C)c2sc(N(CCCN(C)C)C(=O)c3ccc(S(=O)(=O)N(C)C4CCCCC4)cc3)nc2c1	none | KCNK9 block conf inactive | Kir2-1 spec inactive | HEK293 Tl ctr inactive
COc1ccccc1OCCNC(=O)c1ccc2c(c1)OCCO2	none
Cc1cc(=O)oc2cc(OC(C)C)ccc12	none
CCC1=C(OC(=O)N(CC)CC)N2C(=O)OC(=NCCc3c[nH]c4ccccc34)[C@]2(Cc2ccccc2)[C@H]2C1=CC[C@H]1C(=O)N(C)C(=O)[C@H]12	KCNK9 inh -9.5 | KCNK9 block conf 41% | Kir2-1 spec inactive | HEK293 Tl ctr 40%
CCc1cccc(NC(=S)N2CCC(c3ccccc3)C2)c1 (centres undefined)	none | KCNK9 block conf inactive | Kir2-1 spec inactive | HEK293 Tl ctr inactive
O=C(CSc1nncn1-c1ccccc1F)NC1CC1	none (no result: KCNK9 inh, KCNQ1 act, hERG rescue, Kir21 inh, KCNQ1 inh)
COc1cccc(/C(C#N)=C/c2c(-c3ccc(Cl)cc3)nc3c(C)cccn23)c1	KCNK9 inh -8.9, KCNQ1 inh 8 | KCNK9 block conf 58% | Kir2-1 spec inactive | HEK293 Tl ctr 38%
Cc1ccc(Cl)cc1N1CCN(C(c2cccnc2)c2nnnn2C2CCCCC2)CC1 (centres undefined)	KCNK9 inh -12.7, KCNK3 block -11 | KCNK9 block conf 37.0% | Kir2-1 spec inactive | HEK293 Tl ctr 44.0%
COc1ccc(C(=O)Nn2c(SCc3ccc([N+](=O)[O-])cc3)nc3ccccc3c2=O)cc1	KCNK9 inh -11 | KCNK9 block conf 56% | Kir2-1 spec inactive | HEK293 Tl ctr 32%
COCc1ccc(C(=O)N2CCCC(C(=O)c3ccc(SC)cc3)C2)o1 (centres undefined)	none | KCNK9 block conf inactive | Kir2-1 spec inactive | HEK293 Tl ctr inactive
COC(=O)c1sc(-c2ccc(Cl)cc2)cc1NC(=O)CSCC(=O)O	none | KCNK9 block conf inactive | Kir2-1 spec inactive | HEK293 Tl ctr inactive
CCCCNC(=S)N/N=C/C1=CCC2CC1C2(C)C (centres undefined)	none | KCNK9 block conf inactive | Kir2-1 spec inactive | HEK293 Tl ctr inactive
Cc1cccc(OCc2nnc(SCC(=O)N(C)C3CCCCC3)o2)c1	none (no result: KCNK9 inh, KCNQ1 act, hERG rescue, Kir21 inh, KCNQ1 inh)
COc1ccc2cc(C(=O)C3CCCN(C(=O)/C=C/c4ccccn4)C3)ccc2c1 (centres undefined)	none | KCNK9 block conf inactive | Kir2-1 spec inactive | HEK293 Tl ctr inactive
CC(NC(=O)CCCCCCN1C(=O)c2ccccc2C1=O)c1ccc2c(c1)CCCC2 (centres undefined)	none | KCNK9 block conf inactive | Kir2-1 spec inactive | HEK293 Tl ctr inactive
O=C(Nc1ccc(Cl)cc1)c1cc2c(cc1O)[nH]c1ccccc12	none
O=c1ccc2cc(S(=O)(=O)N3CCN(c4ccccc4F)CC3)ccc2o1	none
